# In the M2OR odorant receptor database:
# Molecular target: T1, OR1A1 (Homo sapiens) (UniProt Q9P1Q5)
# T1 sequence (whole entry): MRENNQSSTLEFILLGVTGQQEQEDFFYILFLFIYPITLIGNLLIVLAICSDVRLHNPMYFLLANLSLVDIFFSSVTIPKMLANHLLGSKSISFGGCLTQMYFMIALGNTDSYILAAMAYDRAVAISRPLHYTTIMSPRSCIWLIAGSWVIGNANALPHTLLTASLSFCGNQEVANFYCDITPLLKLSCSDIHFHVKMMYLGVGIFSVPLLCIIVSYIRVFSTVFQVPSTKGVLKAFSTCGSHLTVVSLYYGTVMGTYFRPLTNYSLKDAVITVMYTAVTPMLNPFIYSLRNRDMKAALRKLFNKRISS
# Settings: stereoisomer not certain
# Procedure, shortened: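 Each receptor–molecule pair is labelled responsive or non-responsive (inactive) according to whether the original authors judged the measured signal statistically different from baseline. The data were taken from the main text and supplementary material of published papers and checked for typos and inconsistencies. Assay methods differed by source, with transient luciferase assays in mammalian cell lines being common.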
# 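Also: active if original authors judged signal statistically different from baseline.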
row,Compound,odorant receptor agonist call
1,O=C1Cc2ccccc2O1,inactive
2,CCOC(=O)C(C)C,inactive
3,CC1=CCC2CC1C2(C)C (configuration not stated),inactive
4,CCCCCCCCCO,inactive
5,COC(=O)Cc1ccccc1C,active
6,COC(C=C(C)CCC=C(C)C)OC,inactive
7,CCCCCCO,inactive
8,CCC=O,inactive
9,CCCC(C)C=O (configuration not stated),inactive
10,CC(=O)c1cnccn1,inactive
11,CC(=O)c1ccccc1N,inactive
12,CSCCCO,inactive
13,CCCCCCCC(C)=O,active
14,CCC(C)c1nccnc1OC (configuration not stated),inactive
15,CC(C)C12CCC(C)(CC1)O2,inactive
16,CCCCCCCCCCO,active
17,CCc1nccnc1CC,inactive
18,CSSSC,inactive
19,CCC(=O)C(C)=O,inactive

row,Compound,odorant receptor agonist call
1,CC(C)=CCCC(C)=CCO,active
2,CC=Cc1ccc(OC)cc1,active
3,CCCCCCCC(=O)[O-].[H+],inactive
4,CC=CC(=O)C1=C(C)C=CCC1(C)C,inactive
5,COc1nccnc1CC(C)C,inactive
6,CSC,inactive
7,CCC(C)C=O (configuration not stated),inactive
8,CCCCC=CC=O,inactive
9,CC(=O)C=CC1C(C)=CCCC1(C)C (configuration not stated),inactive
10,CC(=O)C1=NCCS1,inactive
11,CC(=O)C=CC1=C(C)CCCC1(C)C,inactive
12,CC(C)=CCCC(C)CC=O (configuration not stated),active
13,O=C(O)CCc1ccccc1,inactive
14,CCCC(O)CC(=O)OCC (configuration not stated),inactive
15,CC(=O)CC(C)(C)S,inactive
16,CCC(C)CO (configuration not stated),inactive
17,CCCCCC1=C(C)CCC1=O,active
18,OCC=Cc1ccccc1,inactive
